Data set [1] concerns A549. Briefly: Cytotoxicity against human TNFalpha-induced A549 cells assessed as decrease in cell viability at 50 uM incubated for 30 mins prior to TNFalpha-induction measured after 7 hrs by alamar blue staining relative to control. It counts as cell-based. To be noted: a549, 7 h. (In general: Resazurin is reduced to fluorescent resorufin, in cell work by metabolically active cells.)

The subject of data set [2] is CCRF-CEM. The experiment in a line: Cytotoxicity against human CCRF-CEM cells after 48 hrs by alamar blue assay. It counts as functional, cell-based. Put shortly:
(§1)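 Viability read by Alamar Blue staining after 48 h exposure to a range of concentrations. Vero (African green monkey kidney epithelial), RWPE-1, DU-145 and CCRF-CEM human cells were used. IC50 is reported as mean ± SD.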

Data set [3] concerns DU-145. Briefly: Cytotoxicity against human DU145 cells after 48 hrs by alamar blue assay. In kind it is functional, cell-based. Put shortly: as §1
The subject of data set [4] is DU-145. The experiment in a line: Ratio of cryptocaryone IC50 to compound IC50 for human DU145 cells. In kind it is functional.
In the next data set the test system is Vero. The experiment in a line: Cytotoxicity against african green monkey Vero cells after 48 hrs by alamar blue assay. It counts as cell-based. To be noted: Chlorocebus sabaeus. The method in brief: as §1
Data set [5] in a line: Cytotoxicity against human RWPE1 cells after 48 hrs by alamar blue assay. In kind it is cell-based. To be noted: RWPE-1, 48 h. Put shortly: as §1
A short description of data set [6]: Selectivity index, ratio of IC50 for human RWPE1 cells to IC50 for human DU145 cells. It counts as functional.
The test system of data set [7] is A549. The experiment in a line: Inhibition of TNFalpha-induced NFkappaB in human A549 cells assessed as residual enzyme activity at 100 uM incubated for 30 mins prior to TNFalpha-induction measured after 7 hrs by luciferase reporter gene assay relative to control. In kind it is cell-based. Put shortly:
(§2)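 A549 human lung cells stably carry a luciferase reporter driven by six tandem consensus NF-κB sites. Signaling was induced with TNF-α, and compound was added at 100, 50 or 10 μM. Luciferase activity is expressed relative to the induced, DMSO-treated control, set at 100%. Mean ± SD reported.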
For orientation: In a reporter assay the amount or activity of a reporter protein is the signal.

The subject of data set [8] is A549. The experiment in a line: Inhibition of TNFalpha-induced NFkappaB in human A549 cells assessed as residual enzyme activity at 50 uM incubated for 30 mins prior to TNFalpha-induction measured after 7 hrs by luciferase reporter gene assay relative to control. It counts as cell-based. Put shortly:
as §2

Data set [9] has as its system A549. The experiment in a line: Inhibition of TNFalpha-induced NFkappaB in human A549 cells assessed as residual enzyme activity at 10 uM incubated for 30 mins prior to TNFalpha-induction measured after 7 hrs by luciferase reporter gene assay relative to control. It counts as cell-based. The method in brief:
as §2

A short description of data set [10]: Solubility of the compound in DMEM media. It counts as physicochemical.
For data set [11], the system named is DU-145. Briefly: Inhibition of IkappaB in human DU145 cells assessed as inhibition of TNFalpha-induced NFkappaB p65 nuclear translocation at 100 uM incubated for 14 hrs prior to TNFalpha-induction measured after 2 hrs by Western blot analysis. In kind it is cell-based.
The subject of data set [12] is CCRF-CEM. The experiment in a line: Inhibition of IkappaB in human CCRF-CEM cells assessed as inhibition of PMA-induced NFkappaB p65 nuclear translocation at 100 uM incubated for 12 hrs prior to TNFalpha-induction measured after 4 hrs by Western blot analysis. In kind it is cell-based. On the technique in general: In western blotting, separated proteins are transferred to a membrane and probed.

Data set [13] relates to DU-145. Briefly: Partial inhibition of IkappaB in human DU145 cells assessed as inhibition of TNFalpha-induced NFkappaB p65 nuclear translocation at 25 uM incubated for 14 hrs prior to TNFalpha-induction measured after 2 hrs by Western blot analysis. In kind it is cell-based.
The test system of data set [14] is CCRF-CEM. The experiment in a line: Partial inhibition of IkappaB in human CCRF-CEM cells assessed as inhibition of PMA-induced NFkappaB p65 nuclear translocation at 25 uM incubated for 12 hrs prior to TNFalpha-induction measured after 4 hrs by Western blot analysis. In kind it is cell-based.
The subject of data set [15] is DU-145. The experiment in a line: Inhibition of NFkappaB in human DU145 cells assessed as inhibition of TNFalpha-induced IL8 mRNA production at 33 uM by RT-PCR analysis. In kind it is cell-based. Put shortly: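 DU-145 cells were dosed with compound (100 or 33 μM) or DMSO vehicle, then induced with TNF-α. IL-8 mRNA was analysed by semiquantitative RT-PCR, with GAPDH as reference. Noninduced and induced cells served as controls.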

The subject of data set [16] is DU-145. The experiment in a line: Inhibition of NFkappaB in human DU145 cells assessed as inhibition of TNFalpha-induced IL8 protein production at 33 uM by ELISA. It counts as cell-based. The method in brief:
(§3)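 DU-145 cells were dosed with compound (100 or 33 μM) or DMSO vehicle, then NF-κB was induced with TNF-α. Secreted IL-8 in the culture medium was quantified by ELISA, with noninduced and induced controls. Mean ± SEM reported.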

In data set [17] the test system is DU-145. The experiment in a line: Inhibition of NFkappaB in human DU145 cells assessed as TNFalpha-induced IL8 protein level at 100 uM by ELISA. In kind it is cell-based. The method in brief:
as §3

Active and inactive are the calls of the source. The calls are words filed in the database; no cut-off is given here. Where only a bound is given, the exact number is not on record here.

With `CC(=O)O/C(C)=C1\CO[C@]2(c3ccccc3)C=CC(=O)C[C@H]12` (racemic; form 1) [listing 1 of 2 here], in the data set on A549 [1], the Activity is on record as 5%. Also, the IC50 was 26.4 µM with CCRF-CEM [2] (ccrf-cem); 35.9 µM in the data set with DU-145 [3] (Homo sapiens, DU-145, 48 h); greater than 500 µM in the data set with Vero; 98.8 µM in [5]. Besides, the “Ratio IC50” value with DU-145 [4] came out at 15; in data set [6], 2.75.
Take `CC(=O)O/C(C)=C1\CO[C@]2(C)C=C(Br)C(=O)C[C@H]12` (racemic): the inhibition entry in the data set with A549 [7], with A549 [8] and in the data set on A549 [9] was “inactive” throughout.
In the case of `CC(=O)O/C(C)=C1\CO[C@]2(C)C=C(C)C(=O)C[C@H]12` (racemic), the inhibition entry in the data set with A549 [7], in the data set with A549 [8] and with A549 [9] was “inactive” throughout.
Turning to `CO[C@@]12C=C(Br)C(=O)C[C@@H]1/C(=C(/OC(C)=O)c1ccccc1)CC2` (racemic), the solubility result in data set [10] is listed as “Insoluble”.
On to `CC(=O)O/C(C)=C1\CO[C@]2(c3ccccc3)C=CC(=O)C[C@H]12` (racemic; form 1) [listing 2 of 2 here], for which the Activity amounted to 17.3% in the data set with A549 [7], 36.2% in the data set on A549 [8], 93.7% in the data set with A549 [9] and 2970 pg/mL with DU-145 [16]. The inhibition entry in the data set on DU-145 [11], with CCRF-CEM [12], with DU-145 [13], with CCRF-CEM [14] and with DU-145 [15] was “Active” throughout.
`CC(=O)O/C(C)=C1\CO[C@]2(c3ccccc3)C=CC(=O)C[C@H]12` (racemic; form 2) [listing 1 of 2 here]: the IC50 with CCRF-CEM [2] (Homo sapiens, CCRF-CEM, 48 h) worked out at 19 µM; in the data set on DU-145 [3] (du-145), 46 µM.
Consider `CC(=O)O/C(C)=C1\CO[C@]2(C)C=C(Br)[C@H](O)C[C@H]12` (racemic), for which the inhibition entry with A549 [7], in the data set on A549 [8] and in the data set on A549 [9] was “inactive” each time.
In the case of `CC(=O)O/C(=C1\CO[C@]2(C)C=CC(=O)C[C@H]12)c1ccccc1` (racemic), the Activity in the data set on A549 [7] was determined as 33.9%; in the data set on A549 [8], 61.6%; with A549 [9], 90.9%; with A549 [1] it was 10%; in the data set with DU-145 [16], 3480 pg/mL. Moreover, the IC50 in the data set on CCRF-CEM [2] (Homo sapiens, CCRF-CEM, 48 h) was 26.4 µM; in the data set on DU-145 [3] (Homo sapiens, DU-145, 48 h) it was 33.7 µM; with Vero, greater than 500 µM; in [5], 14.8 µM. Also, the “Ratio IC50” value in the data set on DU-145 [4] came out at 15; in data set [6], 0.44. In addition, the inhibition result in the data set with DU-145 [11], in the data set with CCRF-CEM [12], in the data set with DU-145 [13], in the data set with CCRF-CEM [14] and with DU-145 [15] was “Active” throughout.
Turning to `CC(=O)O/C(=C1\CO[C@]2(C)CCC(=O)C[C@H]12)c1ccccc1` (racemic), the Activity in the data set on A549 [7] came to 76.1%; in the data set on A549 [8], 94.4%; in the data set on A549 [9] it was 109%; in the data set with DU-145 [17], 4900 pg/mL. Further, the concentration for half-maximal inhibition (IC50) is greater than 500 µM with CCRF-CEM [2] (Homo sapiens, CCRF-CEM, 48 h); greater than 500 µM in the data set on DU-145 [3] (Homo sapiens, DU-145, 48 h); greater than 500 µM with Vero; greater than 500 µM in data set [5].
Compound `O=C1C[C@@H]2/C(=C(O)\C=C\c3ccccc3)C(=O)C=C[C@@H]2O1` [CRYPTOCARYONE] showed an IC50 in the data set with DU-145 [3] (Homo sapiens, DU-145, 48 h) of 2.3 µM.
As to `CC(=O)O/C(C)=C1\CO[C@]2(C)C=CC(=O)C[C@]12C` (racemic), the inhibition entry with A549 [7], in the data set with A549 [8] and in the data set on A549 [9] was “inactive” throughout.
As to `CC(=O)O/C(C)=C1\CO[C@]2(c3ccccc3)C=CC(=O)C[C@H]12` (racemic; form 2) [listing 2 of 2 here], the Activity with A549 [8] was 18%.
Turning to `CC(=O)[C@H]1CO[C@]2(C)C=C(c3ccccc3)[C@H](O)C[C@H]12` (racemic), the inhibition result in the data set on A549 [7], in the data set on A549 [8] and in the data set with A549 [9] was “inactive” each time.

As a reminder, the IC50 is the concentration that gives 50% inhibition.
